Screening data (PubChem BioAssay)
Cl transport mod – KCC2 (human) Cl- transport modulation; B-score of Tl+ flux slope (higher = more flux/activation; lower = inhibition) at 10 µM; KCC2 cells, thallium flux FluoZin-2 fluorescence; Q9H2X9; 190,000 compounds, 2.2% hits;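 active = thallium flux slope and its plate-corrected score both differing from the plate sample mean at a set confidence after two filtering rounds, in either direction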;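 also: slope of fluorescence scaled to starting intensity during 10 to 20 s after thallium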
ROMK primary – modulates human ROMK potassium channel activity | Tet-inducible ROMK, thallium flux fluorescence; actives lie on both sides | B-score at 10 µM | 130,000 compounds, 2% hits;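 active = signal ratio slope over the read window, or its plate-corrected B-score, at least 3 SD from the plate mean, either direction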;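 also: B-score of the F/F0 ratio slope over 7 to 12 s after thallium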
p47phox inh – blocks human p47phox regulatory protein of NADPH oxidases; p47phox/p22phox peptide binding, fluorescence polarization, 2 h; inhibition, % at 24.7 µM; 220,000 compounds, 0.53% hits; AID 1274;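 active = inhibition above about 30%, limit read from the data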;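 also: 0% = p47phox with labelled peptide and 100% = labelled peptide alone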
14-3-3 Bad inh – disrupts binding of bovine 14-3-3 zeta to phospho-Bad peptide | P63103 | TR-FRET 14-3-3zeta/Dy647-pBad peptide displacement, 1 h | inhibition, % at 21.7 µM | 220,000 compounds, 0.71% hits;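 active = inhibition above about 70%, limit read from the data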;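 also: 0% = full 14-3-3 plus peptide FRET controls and 100% = background without 14-3-3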
WT yeast gro inh – growth inhibition of WT yeast, mitochondrial fusion screen | inhibition, % at 10 µM | 190,000 compounds, 2.1% hits | mitochondrial fusion phenotypic screen, WT strain; in the data active = inhibition above about 58%; tested in S. cerevisiae
RBBP9 inh – inhibitors of human serine hydrolase RBBP9. O75884. recombinant RBBP9, FP-Rh probe fluorescence polarization. inhibition, % at 7.94 µM. 220,000 compounds, 0.2% hits;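 active = inhibition above the campaign mean of all tested compounds plus 3 SD, cut at about 14% in these data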;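 also: plate controls were DMSO wells with RBBP9 for no effect and wells lacking RBBP9 protein for full effect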
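Measured by – fluorescence polarization · Test system – RBBP9 protein · Input – 2.5 µM RBBP9 dispensing solution, before mixing · Measure – percent inhibition from mP, scaled between DMSO and no-protein wells · Benchmarks – DMSO-treated enzyme wells and wells lacking RBBP9 · Times – preincubation 30 min plus labeling 45 min at 25 °C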
KCC2 secondary – confirmation of human KCC2 transport modulators. shares compounds with Cl transport mod. HEK293-KCC2, thallium flux, FluoZin2 fluorescence; active compounds read high. normalised thallium flux (F/F0 slope) at 10 µM. 3,700 compounds, 15% hits. AID 1713;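 active = thallium flux slope above the same plate's solvent-only control mean plus 3 SD; inconclusive = the two replicate wells disagree; inactive = no significant difference from solvent-only control wells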
KCC2 bumet counter – thallium flux despite bumetanide block in KCC2 cells, secondary assay 3. shares compounds with Cl transport mod. HEK293-KCC2 + bumetanide/ouabain, thallium flux FluoZin2; active compounds read high. normalized thallium flux at 10 µM. 3,700 compounds, 49% hits. AID 1714;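 active = thallium entry rate above the same plate's blocked-transporter control wells by more than 3 SD; inconclusive = the two repeat wells disagree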;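 also: raw slope of fluorescence over initial fluorescence between 10 and 20 s after thallium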
KCC2 secondary2 – confirmation of human KCC2 transport modulators; 3,700 compounds, 23% hits; AID 1715; normalized thallium flux at 10 µM; HEK293-KCC2, thallium flux FluoZin2 fluorescence; actives lie on both sides; F/F0 rise rate, 10–20 s post-thallium; shares compounds with Cl transport mod;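 active = thallium flux slope more than 3 SD above or below the plate's solvent-only control mean, mostly below; inconclusive = the two repeat wells disagreed; inactive = no significant shift from solvent-only controls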;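 also: raw slope with 0.1% DMSO as baseline and bumetanide as block control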
HEK293 Tl flux – parental HEK flux effect, counter-screen; AID 1716; thallium flux rate (normalised fluorescence) at 10 µM; HEK293 parental cells, thallium flux FluoZin2, ouabain; baseline-ratio fluorescence slope, 10–20 s after thallium; 3,700 compounds, 46% hits; shares compounds with Cl transport mod;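 active = thallium flux rate significantly above the same plate's solvent-only control wells, beyond their mean plus 3 SD; inconclusive = the two replicate wells gave conflicting results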
KCC2 ouabain – confirmation of human KCC2 modulators with ouabain; HEK293-KCC2, thallium flux FluoZin2 fluorescence; bidirectional: low = inhibitor, high = activator; raw Tl+ flux slope (below DMSO = inhibition, above = activation) at 10 µM; 3,700 compounds, 48% hits; shares compounds with Cl transport mod;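 active = thallium flux slope beyond 3 SD from same-plate DMSO control mean in most replicates, usually higher, sometimes lower; inconclusive = repeat tests gave conflicting results; inactive = no significant difference from controls in most replicates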;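 also: slope of initial-normalized fluorescence between seconds 10 and 20 after thallium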
HEK counter2 – acts in parental HEK cells, second KCC2 counter-screen; shares compounds with Cl transport mod; HEK293 parental, thallium flux FluoZin-2 fluorescence slope; thallium flux slope at 10 µM; 3,700 compounds, 33% hits; AID 1718;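 active = thallium flux slope above the same plate's solvent-control mean plus 3 SD in both duplicate wells; inconclusive = duplicate wells that disagreed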;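 also: run without ouabain in cells lacking the KCC2 cotransporter; slope of fluorescence scaled to its starting value between 10 and 20 s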
An asterisk follows results filed as active. A selection: hits, their analogues and other compounds. The true share with any hit is near 5.8%.

`O=[N+]([O-])c1ccccc1/C=N/n1c(C2CCCCC2)n[nH]c1=S` gave Cl transport mod 11*, p47phox inh 1.0, 14-3-3 Bad inh 2.6, WT yeast gro inh 58.1*, RBBP9 inh -5.3, KCC2 secondary 0.00643, KCC2 bumet counter 0.0325*, KCC2 secondary2 0.0359, HEK293 Tl flux 0.024*, KCC2 ouabain 0.0307* and HEK counter2 0.0193*.
O=C(CCSc1ccccc1)NCCSCc1ccccc1 was read as Cl transport mod -3.53*, p47phox inh -9.1, 14-3-3 Bad inh 7.0, WT yeast gro inh -1.4, RBBP9 inh 2.7, KCC2 secondary inconclusive, KCC2 bumet counter 0.00387, KCC2 secondary2 0.0215*, HEK293 Tl flux inconclusive, KCC2 ouabain 0.0133* and HEK counter2 inconclusive.
`CCOC(=O)CNC(=O)c1sc(NC(=O)c2ccccc2F)nc1C` gave Cl transport mod 0.409, p47phox inh -3.8, 14-3-3 Bad inh -3.6, WT yeast gro inh 6.5 and RBBP9 inh 2.1.
Screening O=C(CCSc1ccccn1)c1ccccc1 returned Cl transport mod -0.0492, ROMK primary 0.0155, p47phox inh -2.1, 14-3-3 Bad inh -22.0, WT yeast gro inh 10.1 and RBBP9 inh -1.6.
For CCN1CC(CN(C)Cc2nc(-c3ccc(C(F)(F)F)cc3)oc2C)CC1=O (stereo unspecified) the results were ROMK primary -0.255, p47phox inh 13.4, 14-3-3 Bad inh -4.1, WT yeast gro inh 6.6 and RBBP9 inh -3.0.
Screening COc1ccccc1N1CCN(C(=S)NC(=O)/C=C/c2ccccc2)CC1 returned Cl transport mod 6.71*, ROMK primary -0.994, p47phox inh -5.7, 14-3-3 Bad inh 1.4, RBBP9 inh -1.7, KCC2 secondary 0.0059, KCC2 bumet counter 0.0109*, KCC2 secondary2 0.0335, HEK293 Tl flux 0.0136*, KCC2 ouabain inconclusive and HEK counter2 0.014*.
For S=C(NCc1ccco1)N/N=C/c1ccccc1Cl the results were Cl transport mod 7.27*, ROMK primary -0.0274, p47phox inh -3.4, 14-3-3 Bad inh 5.9, WT yeast gro inh -6.9, RBBP9 inh -8.4, KCC2 secondary 0.0089, KCC2 bumet counter 0.0175*, KCC2 secondary2 0.0314, HEK293 Tl flux 0.00949*, KCC2 ouabain 0.0336* and HEK counter2 inconclusive.
COc1ccc(C(=O)NNC(=O)C(=O)NCc2ccccc2)cc1 was read as p47phox inh -7.4, 14-3-3 Bad inh -8.7, WT yeast gro inh -2.7, RBBP9 inh 2.0, KCC2 secondary 0.0164, KCC2 bumet counter 0.0187*, KCC2 secondary2 0.0295, HEK293 Tl flux 0.0171*, KCC2 ouabain 0.022* and HEK counter2 0.0183*.
N=C1S/C(=C\c2ccco2)C(=O)N1c1nccs1 was read as Cl transport mod 18.8*, ROMK primary 0.558, p47phox inh -30.2, 14-3-3 Bad inh -5.9, WT yeast gro inh 71.8, RBBP9 inh 0.1, KCC2 secondary 0.0277*, KCC2 bumet counter 0.0745*, KCC2 secondary2 inconclusive, HEK293 Tl flux 0.028*, KCC2 ouabain 0.0493* and HEK counter2 0.015*.
For O=C(c1cccnc1)N1CCC(Oc2ccc(C(=O)N3CCCC(O)C3)cc2)CC1 (stereo unspecified) the results were ROMK primary 0.499, p47phox inh 3.9, 14-3-3 Bad inh 2.3, WT yeast gro inh 6.8 and RBBP9 inh 5.2.
`Cc1cccc(OCC(O)Cn2c(=N)n(Cc3ccccc3)c3ccccc32)c1` (stereo unspecified) gave Cl transport mod -0.357, p47phox inh -6.7, 14-3-3 Bad inh 0.2 and RBBP9 inh -0.3.
CCN1CCN(CCCN(Cc2cccs2)C(=S)Nc2ccccc2C)CC1 was read as Cl transport mod -0.0242, ROMK primary -0.692, p47phox inh -2.7, 14-3-3 Bad inh -1.2, WT yeast gro inh -2.1 and RBBP9 inh -3.4.
For CN(C)S(=O)(=O)c1cccc(NC(=O)c2cc3c(cc2Cl)N2CCCCCC2=NS3(=O)=O)c1 the results were Cl transport mod -4.51*, ROMK primary -0.824, p47phox inh -6.2, 14-3-3 Bad inh 23.1, WT yeast gro inh 0.5, RBBP9 inh -4.7, KCC2 secondary 0.00926, KCC2 bumet counter 0.00648, KCC2 secondary2 0.0226*, HEK293 Tl flux 0.00669, KCC2 ouabain 0.0137* and HEK counter2 0.00911.
Screening O=C(O)c1cc(S(=O)(=O)N2CCOCC2)ccc1N1CCCCC1 returned Cl transport mod 0.787, ROMK primary 1.24, p47phox inh -5.4, 14-3-3 Bad inh -15.8, WT yeast gro inh -6.5 and RBBP9 inh -1.0.
`Cn1c(NCCCO)nc2c1c(=O)n(Cc1ccccc1F)c(=O)n2C` gave Cl transport mod 0.231, ROMK primary 1.16, p47phox inh -15.4, 14-3-3 Bad inh -10.6, WT yeast gro inh -12.7, RBBP9 inh -0.7, KCC2 secondary 0.0102, KCC2 bumet counter inconclusive, KCC2 secondary2 0.0274, HEK293 Tl flux 0.0071, KCC2 ouabain 0.0197 and HEK counter2 0.00968.
O=C(O)c1ccc2c(c1)SC1=NS(=O)(=O)CCN12 was read as Cl transport mod -0.0884, p47phox inh -10.5, 14-3-3 Bad inh -1.1 and RBBP9 inh -1.4.
`COc1ccc(NCc2nc3ccccc3n2CCOc2ccccc2)cc1` gave Cl transport mod -0.0884, p47phox inh -14.0, 14-3-3 Bad inh -6.4, WT yeast gro inh 21.1 and RBBP9 inh -5.5.
O=C(CCC1CCCN(C2C3CC4CC(C3)CC2C4)C1)NCc1ccc(F)c(F)c1 (stereo unspecified) was read as Cl transport mod -1.73, ROMK primary 1.69, p47phox inh -3.7, 14-3-3 Bad inh 3.0, WT yeast gro inh 19.3 and RBBP9 inh -11.4.
